From ChEMBL document CHEMBL2385008, “Inducers of hypoxic response: marine sesquiterpene quinones activate HIF-1” (2013) come the findings set out here.

Active and inactive are the calls of the source. No cut-off for these calls is given here.

Assay [1] deals with T47D. Kind of assay: Activation of HIF-1 (unknown origin) transfected in human T47D cells at 3 to 30 uM after 16 hrs by luciferase reporter gene assay. The assay is classed as cell-based. In outline: (§1)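 T47D breast tumor cells grown in DMEM/F12 with L-glutamine, 10% FBS and penicillin/streptomycin, transfected with HIF-1 reporter pHRE3-TK-Luc; compound exposure 16 h. Luciferase activity normalized to untreated control as relative luciferase activity; 1,10-phenanthroline used as HIF-1 activator control. Mean + SD, n = 4.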

Another assay concerns MDA-MB-231. Kind of assay: Cytotoxicity against human MDA-MB-231 cells assessed as growth inhibition at 3 to 30 uM after 48 hrs by SRB assay. It counts as functional, cell-based. In outline: (§2)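 T47D or MDA-MB-231 breast tumor cells (DMEM/F12, 10% FBS, penicillin/streptomycin) plated in 96-well format and exposed to compound for 48 h. Viability read by sulforhodamine B staining and expressed as % inhibition relative to untreated control. One representative experiment in triplicate, mean with SD.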

For assay [2], the system named is T47D. The assay is described as follows: Cytotoxicity against human T47D cells assessed as growth inhibition at 3 to 30 uM after 48 hrs by SRB assay. The assay is classed as functional, cell-based. In outline: as §2
In assay [3] the test system is T47D. Kind of assay: Activation of HIF-1 (unknown origin) transfected in human T47D cells at 10 uM after 16 hrs by luciferase reporter gene assay relative to control. The assay is classed as cell-based. In outline:
as §1

The test system of assay [4] is T47D. The assay is described as follows: Cytotoxicity against human T47D cells assessed as growth inhibition at 30 uM after 48 hrs by SRB assay relative to control. It counts as functional. Conditions: read-out: GI. The essentials:
as §2

Assay [5] deals with T47D. The assay is described as follows: Activation of HIF-1 in human T47D cells assessed as increase in cellular VEGF production at 10 uM after 16 hrs by ELISA. The assay is classed as cell-based. The essentials: (§3)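 T47D cells treated at 10 μM for 16 h. VEGF protein measured by ELISA in conditioned medium (secreted) or cell lysate (cellular), normalized to cellular protein by micro BCA assay. Untreated medium control; 1,10-phenanthroline positive control. Mean + SD pooled from two independent experiments (n = 3); p < 0.05 versus untreated control flagged.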

For assay [6], the system named is T47D. The assay is described as follows: Activation of HIF-1 in human T47D cells assessed as increase in secreted VEGF production at 10 uM after 16 hrs by ELISA. The assay is classed as cell-based. In outline:
as §3

The next assay relates to T47D (Homo sapiens). The assay is described as follows: Activation of HIF-1 in human T47D cells assessed as increase in VEGF production at 10 uM after 16 hrs by ELISA.

Take `COC(=O)c1cc2c(c(O)c1O)O[C@@]1(C2)[C@@H](C)CC[C@H]2C(C)(C)CCC[C@@]21C`: the result in the assay with T47D [1] was inactive. Besides, the “growth inhibition (GI)” value in the assay on MDA-MB-231 and in the assay on T47D [2] was “Dose-dependent effect” throughout.
`C=C1CCC[C@@]23OC4=C(C[C@]2(C)[C@H](C)CC[C@@]13C)C(=O)C(OC)=CC4=O`: in the assay on T47D [1], the outcome was inactive. Moreover, the “growth inhibition (GI)” value in the assay on MDA-MB-231 and with T47D [2] was “Dose-dependent effect” each time.
For the compound `COC1=CC(=O)C2=C(C[C@]3(O2)[C@@H](C)CC[C@H]2C(C)(C)CCC[C@@]23C)C1=O`, in the assay on T47D [1], the result was inactive. Also, the “growth inhibition (GI)” value in the assay with MDA-MB-231 and in the assay on T47D [2] was “Dose-dependent effect” in each case.
For the compound `C=C1CCC[C@H]2[C@](C)(CC3=C(O)C(=O)C=C(OC)C3=O)[C@H](C)CC[C@@]12C` (relative stereo), in the assay on T47D [3], the Activity was 830%. Besides, the “growth inhibition (GI)” value with MDA-MB-231 and with T47D [2] was “Dose-dependent effect” each time. Moreover, the inhibition of growth at 30 µM with T47D [4] stood at 60%. Moreover, the outcome in the assay with T47D [5], in the assay with T47D [6] and with T47D (Homo sapiens) was Active.
With `C=C1CCC[C@H]2[C@](C)(CC3=C(O)C(=O)C=C(OC)C3=O)[C@@H](C)CC[C@]12C` [ILIMAQUINONE], the Activity in the assay on T47D [3] came out at 930%. The “growth inhibition (GI)” value with MDA-MB-231 and in the assay on T47D [2] was “Dose-dependent effect” throughout. The inhibition of growth at 30 µM with T47D [4] was determined as 56%. In addition, the result in the assay on T47D [5], in the assay with T47D [6] and in the assay on T47D (Homo sapiens) was Active.
Regarding `CC1(C)CCC[C@]2(C)[C@H]3Cc4cc(O)ccc4O[C@@]3(C)CC[C@@H]12`, the result in the assay on T47D [1] was inactive. The “growth inhibition (GI)” value in the assay on MDA-MB-231 and in the assay on T47D [2] was “inactive” each time.
As for `c1cnc2c(c1)ccc1cccnc12`, the outcome in the assay on T47D [5] and in the assay on T47D [6] was Active.
For the compound `COC1=CC(=O)C(O)=C(C[C@]2(C)[C@H](C)CC[C@]34C[C@@]3(C)CCC[C@@H]24)C1=O`, the Activity with T47D [3] turned out to be 1000%. Also, the “growth inhibition (GI)” value with MDA-MB-231 and with T47D [2] was “Dose-dependent effect” in each case. Moreover, in the assay with T47D [4], the inhibition of growth at 30 µM was 58%. Moreover, the outcome in the assay with T47D [5], with T47D [6] and in the assay with T47D (Homo sapiens) was Active.
For the compound `COC1=CC(=O)C2=C(C[C@@H]3[C@@]4(C)CCCC(C)(C)[C@@H]4CC[C@@]3(C)O2)C1=O`, in the assay with T47D [1], the outcome was inactive. For the same compound, the “growth inhibition (GI)” value in the assay on MDA-MB-231 and with T47D [2] was “Dose-dependent effect” in each case.
With `COC1=CC(=O)C2=C(C[C@]3(C)[C@H](C)CC[C@]45C[C@@]4(C)CCC[C@]53O2)C1=O`, the result in the assay on T47D [1] was inactive. Besides, the “growth inhibition (GI)” value in the assay with MDA-MB-231 and in the assay on T47D [2] was “Dose-dependent effect” each time.
